Results from ChEMBL document CHEMBL5579848, “Isothiocyanate-Corticosteroid Conjugates against asthma: Unity makes strength” (Eur J Med Chem, 2024).
≈ marks a conversion by molar mass, not a printed value. Calls of active or inactive are those of the source. The rule behind the calls is not given here.

How the values were obtained:
RBL-2H3 [1] = assay: Inhibition of mast cell degranulation in DNP-HSA antigen sensitized rat RBL-2H3 cells assessed as reduction in beta-hexoaminosidase release at 1 mM preincubated for 5 mins followed by DNP addition and measured after 1 hr by multiplate reader relative to control; format: functional; details: RBL-2H3, 1.083 h, time 65 min
In short: (§1)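 RBL-2H3 cells (72×10^3/well) were sensitized overnight with anti-DNP IgE 0.50 µg/ml, then moved to phenol-free DMEM with 1 mg/ml BSA. Cells were preincubated 5 min at 37 °C with 0.1 % DMSO, cromolyn 1 mM or compound 100 μM, then challenged with DNP-HSA 10 ng/ml. After 1 h, supernatant was incubated 1 h with 1.4 mM p-nitrophenyl-N-acetyl-β-D-glucosaminide (citrate pH 4.2), stopped with Trizma pH 9.4, and read at 405 nm.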

[2] = Solubility of compound in water at 5 mg incubated at 25 degreeC for 6 hrs by UHPLC analysis; format: physicochemical
In short: (§2)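 Solid compound (5 mg) was shaken in 1 mL water, PBS (pH 7.4, 50 mM) or pepsin-free SGF (pH 1.2) for 6 h at 25 °C. Suspensions were filtered (0.45 μm) and the filtrate quantified by UHPLC, reported in mg/L; triplicate, mean values.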

Mus musculus [3] = assay: Anti-asthmatic activity in OVA-induced female BALB/c mouse model assessed as restoration of structure of bronchial epithelium at 3.512 x 10^-6M, ip for 30 min before every ovalbumin challenge on day 0 and 7 and measured after 21 days by H and E staining based microscopic analysis; format: functional, organism-based; details: dose 3.512 10^-6M, time 21.0 day
In short: (§3)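 Female BALB/c mice (20 g, 8 weeks) sensitized s.c. with 100 μg ovalbumin adsorbed to 13.3 mg aluminum hydroxide gel (0.4 ml) on days 0 and 7; saline controls. Test agent (1–2 mg/kg, or equimolar 3,51 × 10^-6 mol) or vehicle given ip 30 min before each OVA dose. Killed day 21 by enflurane overdose; lungs, bronchi, blood collected.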

[4] = Induction of H2S release in PBS at pH 7.4 at 100 uM pretreated with L-Cys for 10 mins followed by compound addition and measured after 30 mins by free radical analyzer; format: physicochemical; details: buffer, pH 7.4, 0.5 h
In short: (§4)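 An H2S-selective mini-electrode was equilibrated in PBS pH 7.4, and compound was added to 100 μM final (1 % DMSO). Amperometric current was recorded for 30 min, with or without L-cysteine 4 mM added 10 min before. Current was converted to H2S using NaHS calibration (1–10 µM, pH 4.0); mean ± SEM.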

RBL-2H3 [5] = assay: Inhibition of mast cell degranulation in DNP-HSA antigen sensitized rat RBL-2H3 cells assessed as reduction in beta-hexoaminosidase release at 100 uM preincubated for 5 mins followed by DNP addition and measured after 1 hr by multiplate reader; format: functional, cell-based; details: time 65.0 min; in short: as §1
Mus musculus [6] = assay: Anti-asthmatic activity in OVA-induced female BALB/c mouse model assessed as restoration of structure of airway smooth muscle at 3.512 x 10^-6M, ip for 30 min before every ovalbumin challenge on day 0 and 7 and measured after 21 days by H and E staining based microscopic analysis; format: functional, organism-based; details: dose 3.512 10^-6M, time 21.0 day; in short: as §3
Albumin [7] = molecular target: T1, Albumin (Bos taurus, UniProt P02769); assay: Half life in 3% bovine serum albumin at 200 uM incubated up to 4 hrs by UHPLC analysis; format: ADME; details: cattle, 3% bovine serum albumin solution
T1 sequence (P02769 whole entry): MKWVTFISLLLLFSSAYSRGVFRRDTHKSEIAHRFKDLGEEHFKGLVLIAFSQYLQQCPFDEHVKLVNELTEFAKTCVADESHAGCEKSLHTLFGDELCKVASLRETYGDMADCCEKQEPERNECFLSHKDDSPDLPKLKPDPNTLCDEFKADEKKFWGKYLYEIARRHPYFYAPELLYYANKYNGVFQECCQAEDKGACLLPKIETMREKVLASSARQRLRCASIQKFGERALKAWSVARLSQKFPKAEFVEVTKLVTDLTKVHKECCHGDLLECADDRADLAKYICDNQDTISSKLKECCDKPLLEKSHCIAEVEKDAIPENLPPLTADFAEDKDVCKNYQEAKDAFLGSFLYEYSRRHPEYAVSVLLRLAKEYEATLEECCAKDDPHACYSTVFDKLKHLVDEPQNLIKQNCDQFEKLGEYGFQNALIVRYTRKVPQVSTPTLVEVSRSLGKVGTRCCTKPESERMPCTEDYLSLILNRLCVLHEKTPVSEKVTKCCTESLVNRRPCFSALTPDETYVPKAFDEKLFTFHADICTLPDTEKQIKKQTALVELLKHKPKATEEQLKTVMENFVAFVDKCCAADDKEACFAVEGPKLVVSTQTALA
In short: (§5)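 A 10 mM DMSO stock was diluted to 200 μM in 3 % BSA in PBS and incubated at 37 ± 0.5 °C for up to 4 h. Timed samples were deproteinized with an equal volume of acetonitrile/0.1 % TFA, centrifuged, filtered and quantified by UHPLC. Results are given as pseudo-first-order t1/2 or % parent remaining at 10 min; n ≥ 3.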

Mus musculus [8] = assay: Anti-asthmatic activity in OVA-induced female BALB/c mouse model assessed as restoration of structure of alveolar septa at 3.512 x 10^-6M, ip for 30 min before every ovalbumin challenge on day 0 and 7 and measured after 21 days by H and E staining based microscopic analysis; format: functional, organism-based; details: dose 3.512 10^-6M, time 21.0 day; in short: as §3
[9] = Solubility of compound in PBS at pH 7.4 at 5 mg incubated at 25 degreeC for 6 hrs by UHPLC analysis; format: physicochemical; in short: as §2
RBL-2H3 [10] = assay: Cytotoxicity against rat RBL-2H3 cells assessed as reduction cell viability at 100 uM after 24 hrs by WST assay; format: toxicity, cell-based; details: rbl-2h3, 24 h
In short: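 RBL-2H3 cells were grown in MEM with 10 % FBS, 10^4 cells/well, and attached for 24 h. They were then exposed 24 h to 100 μM compound (final) or 0.1 % DMSO. WST-1 (1:10) was added for 60 min at 37 °C and absorbance read at 450 nm. Viability is expressed as % of vehicle; mean ± SEM.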

Mus musculus [11] = assay: Anti-asthmatic activity in OVA-induced female BALB/c mouse model assessed as reduction in cell infiltration at 1 mg/kg, ip for 30 min before every ovalbumin challenge on day 0 and 7 and measured after 21 days by H and E staining based microscopic analysis; format: functional, organism-based; details: time 21.0 day; in short: as §3
Mus musculus [12] = assay: Anti-asthmatic activity in OVA-induced female BALB/c mouse model assessed as reduction in IgE level in plasma at 2 mg/kg, ip for 30 min before every ovalbumin challenge on day 0 and 7 and measured after 21 days by ELISA; format: functional, organism-based; details: time 21.0 day; in short: as §3
[13] = Induction of H2S release in PBS at pH 7.4 at 100 uM measured after 30 mins by free radical analyzer; format: physicochemical; details: buffer, pH 7.4, 0.5 h; in short: as §4
[14] = Solubility of compound in simulated gastric fluid at pH 1.2 in absence of pepsin at 5 mg incubated at 25 degreeC for 6 hrs by UHPLC analysis; format: ADME; details: simulated gastric fluid without pepsin; in short: as §2
Mus musculus [15] = assay: Anti-asthmatic activity in OVA-induced female BALB/c mouse model assessed as reduction in detachment of the lamina propria at 2 mg/kg, ip for 30 min before every ovalbumin challenge on day 0 and 7 and measured after 21 days by H and E staining based microscopic analysis; format: functional, organism-based; details: time 21.0 day; in short: as §3
Mus musculus [16] = assay: Anti-asthmatic activity in OVA-induced female BALB/c mouse model assessed as reduction in thickening of airway smooth muscle layer at 2 mg/kg, ip for 30 min before every ovalbumin challenge on day 0 and 7 and measured after 21 days by H and E staining based microscopic analysis; format: functional, organism-based; details: time 21.0 day; in short: as §3
Mus musculus [17] = assay: Anti-asthmatic activity in OVA-induced female BALB/c mouse model assessed as reduction in alpha-SMA positive muscle layers at 1 to 2 mg/kg, ip for 30 min before every ovalbumin challenge on day 0 and 7 and measured after 21 days by immunohistochemical staining based microscopic analysis; format: functional, organism-based; details: dose 1-2 mg/kg, time 21.0 day; in short: as §3
Mus musculus [18] = assay: Anti-asthmatic activity in OVA-induced female BALB/c mouse model assessed as reduction in cell infiltration at 2 mg/kg, ip for 30 min before every ovalbumin challenge on day 0 and 7 and measured after 21 days by H and E staining based microscopic analysis; format: functional, organism-based; details: time 21.0 day; in short: as §3
Mus musculus [19] = assay: Anti-asthmatic activity in OVA-induced female BALB/c mouse model assessed as reduction in detachment of the lamina propria at 1 mg/kg, ip for 30 min before every ovalbumin challenge on day 0 and 7 and measured after 21 days by H and E staining based microscopic analysis; format: functional, organism-based; details: time 21.0 day; in short: as §3
[20] = Half life in simulated gastric fluid at pH 1.2 in absence of pepsin at 100 uM incubated at 37 degreeC up to 24 hrs by UPHLC analysis; format: ADME; details: simulated gastric fluid without pepsin
In short: (§6)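 A 10 mM DMSO stock was diluted to 100 μM in PBS (pH 7.4, 50 mM) or pepsin-free SGF (pH 1.2) and held at 37 ± 0.5 °C for 24 h. Timed aliquots were quantified by reverse-phase UHPLC-DAD against calibration curves (1.56–100 ppm), tracking the parent compound plus aminoacetate and corticosteroid metabolites. Pseudo-first-order t1/2 was calculated; n = 3.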

Mus musculus [21] = assay: Anti-asthmatic activity in OVA-induced ip dosed female BALB/c mouse model assessed as reduction in pulmonary IL-13 level administered for 30 min before every ovalbumin challenge on day 0 and 7 and measured after 21 days by ELISA; format: functional, organism-based; details: dose 1-2 mg/kg, time 21.0 day; in short: as §3
Mus musculus [22] = assay: Anti-asthmatic activity in OVA-induced ip dosed female BALB/c mouse model assessed as inhibition of bronchial hyperreactivity administered 30 min prior to every ovalbumin challenge on day 0 and 7 and measured after 21 days by isometric force transducer analysis; format: functional, organism-based; details: dose 1-2 mg/kg, time 21.0 day; in short: as §3
Mus musculus [23] = assay: Anti-asthmatic activity in OVA-induced female BALB/c mouse model assessed as reduction in alpha-SMA positive muscle layers at 3.512 x 10^-6M, ip for 30 min before every ovalbumin challenge on day 0 and 7 and measured after 21 days by immunohistochemical staining based microscopic analysis; format: functional, organism-based; details: dose 3.512 10^-6M, time 21.0 day; in short: as §3
Mus musculus [24] = assay: Anti-asthmatic activity in OVA-induced female BALB/c mouse model assessed as reduction in thickening of airway smooth muscle layer at 1 mg/kg, ip for 30 min before every ovalbumin challenge on day 0 and 7 and measured after 21 days by H and E staining based microscopic analysis; format: functional, organism-based; details: time 21.0 day; in short: as §3
[25] = Half life in PBS at pH 7.4 at 100 uM incubated at 37 degreeC up to 24 hrs by UPHLC analysis; format: ADME; in short: as §6
Albumin [26] = molecular target: T1, Albumin; assay: Stability in 3% bovine serum albumin assessed as parent compound remaining at 200 uM incubated at 37 degreeC for 10 mins by UHPLC analysis; format: ADME; details: cattle, 3% bovine serum albumin solution, read-out: Stability; in short: as §5

## O=C(O)c1cc(=O)c2c(OCC(O)COc3cccc4oc(C(=O)O)cc(=O)c34)cccc2o1 [CROMOLYN]
RBL-2H3 [1]
  inhibition at 1000 µM: ~25%

## C[C@]12C=CC(=O)C=C1CC[C@@H]1[C@@H]2[C@@H](O)C[C@@]2(C)[C@H]1C[C@H]1O[C@@H](C3CCCCC3)O[C@]12C(=O)COC(=O)CN=C=S
[2]
  solubility at 6 h: 0.55 µg/mL (≈ 0.965 µM)
Mus musculus [3]
  Activity: Active
[4]
  Activity: ~ 2 uM
RBL-2H3 [5]
  inhibition: Active
Mus musculus [6]
  Activity: Active
Albumin [7]
  half-life at 200 µM: 1.4 h
Mus musculus [8]
  Activity: Active
[9]
  solubility at 6 h: 0.25 µg/mL (≈ 0.439 µM)
RBL-2H3 [10]
  Activity: Non-Toxic
Mus musculus [11]
  Activity: inactive
Mus musculus [12]
  Activity: Active
[13]
  Activity: ~ 2 uM
[14]
  solubility at 6 h: < 0.1 µg/mL
Mus musculus [15]
  Activity: Active
Mus musculus [16]
  Activity: Active
Mus musculus [17]
  Activity: Active
Mus musculus [18]
  Activity: Active
Mus musculus [19]
  Activity: inactive
[20]
  half-life at 100 µM: > 24 h
Mus musculus [21]
  Activity: Dose-Dependent Effect
Mus musculus [22]
  inhibition: Dose-Dependent Effect
Mus musculus [23]
  Activity: Active
Mus musculus [24]
  Activity: inactive
[25]
  half-life at 100 µM: > 24 h

## C[C@@H]1C[C@H]2[C@@H]3CCC4=CC(=O)C=C[C@]4(C)[C@@]3(F)[C@@H](O)C[C@]2(C)[C@@]1(O)C(=O)COC(=O)CN
RBL-2H3 [5]
  inhibition: Active

## [Na+].[SH-] [SODIUM HYDROSULFIDE]
[4]
  Activity: <= 20 uM
[13]
  Activity: <= 20 uM

## CCCC1O[C@@H]2C[C@H]3[C@@H]4CCC5=CC(=O)C=C[C@]5(C)[C@H]4[C@@H](O)C[C@]3(C)[C@]2(C(=O)COC(=O)CN=C=S)O1 (stereo partly drawn)
[2]
  solubility at 6 h: < 0.1 µg/mL
[4]
  Activity: ~ 2 uM
RBL-2H3 [5]
  inhibition: Active
[9]
  solubility at 6 h: < 0.1 µg/mL
RBL-2H3 [10]
  Activity: Non-Toxic
[13]
  Activity: ~ 2 uM
[14]
  solubility at 6 h: < 0.1 µg/mL
Albumin [26]
  remaining at 10 min, 200 µM: 23%
[20]
  half-life at 100 µM: > 24 h
[25]
  half-life at 100 µM: > 24 h
